The list is not random: actives were taken first. Their share in the collection is about 4.8%.
HSF-1 act: HSF-1 activators, primary screen, NIH3T3-HGL cells, MG132 stress, luminescence, single point; NIH3T3-HGL HSF-1 luciferase reporter, 8 h; 100% = twice DMSO control signal; activation, % at 9 µM; hit rate 1.7% among 300,000; AID 504408, 2011;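 active means mean replicate activation of at least 50% with a set share of replicates each reaching 50%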;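 further: 0% = median of the neutral control wells and 100% = twice that signal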
GPR7 antag: GPR7 receptor antagonists, primary screen, cell-based, fluorescence, single concentration | Neuropeptides B/W receptor type 1 (Homo sapiens), P48145 | GPR7-expressing cells, fluorescence antagonist assay | inhibition, % at 4.4 µM | hit rate 1.1% among 290,000 | AID 1861, 2009; in the data active means inhibition above about 16%, passing the limit was not always enough;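 further: cells stimulated with the agonist NPW; 0% = agonist with vehicle and 100% = vehicle without agonist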
Target sequence (P48145 whole entry, looked up): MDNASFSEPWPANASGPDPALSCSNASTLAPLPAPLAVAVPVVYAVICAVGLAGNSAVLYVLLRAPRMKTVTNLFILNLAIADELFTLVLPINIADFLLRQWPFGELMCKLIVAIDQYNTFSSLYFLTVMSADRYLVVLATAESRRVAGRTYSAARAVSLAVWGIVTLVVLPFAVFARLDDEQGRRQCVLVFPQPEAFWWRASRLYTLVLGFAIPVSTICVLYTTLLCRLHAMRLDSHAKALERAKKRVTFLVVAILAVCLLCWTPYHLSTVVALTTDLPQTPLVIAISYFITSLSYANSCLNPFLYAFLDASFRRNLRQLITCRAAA
T cruzi inh: inhibitors of intracellular T. cruzi growth, primary screen, luminescence, NIH3T3 host cells; T. cruzi beta-gal in NIH3T3, 90 h; inhibition, % (concentration not given with the values); hit rate 1.4% among 300,000;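 active means mean inhibition across valid replicates above about 55%, limit read from the data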;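 further: signal also drops with host cell toxicity which is not excluded here; 0% = plate median of DMSO wells and 100% = zero luminescence signal; higher percent means less beta-gal luminescence so fewer parasites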
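Test system: β-gal T. cruzi (Tulahuen C4) inside NIH/3T3 cells / Quantity: 5,000 cells/well / Measured by: luminescence from GalScreen with 0.05% NP40, read after 60 min / Medium: DMEM plus 2% FBS / Measure: parasite load inhibition, % / Reagent: Tulahuen C4 trypomastigotes, 5000/well / Schedule: co-culture of at least 90 h after 3 h attachment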
HSF1 inh: HSF1 inhibitors in luciferase reporter cells, primary screen, cell-based, NIH3T3, luminescence | NIH3T3-HGL HSE-luciferase, MG132-induced, luminescence 8 h; active compounds read low | activity change, negative = inhibition, % at 7.5 µM (by protocol) | hit rate 0.77% among 300,000;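 active means more than half of replicate wells show activity change below -50%, luminescence cut by over half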;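 further: luciferase reports HSF-1 transcriptional activity via heat shock element; 0% = median of DMSO wells and -100% = zero luminescence signal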
Jurkat NFkB inh: inhibitors of induced NF-kB luciferase reporter, primary screen, TCR NF-kB activation inhibitor project, cell-based, luminescence, uHTS; hit rate 0.53% among 330,000; inhibition, % at 4 µM; AID 435003, 2010; Jurkat, PMA/ionomycin-induced NF-kB luciferase reporter; in the data active means inhibition above about 50%
697 NFkB inh: inhibitors of PMA/ionomycin-induced NF-kB reporter, 697 cells, primary screen, B-cell NF-kB inhibitor project, cell-based, luminescence, uHTS; 697 B-cell NF-kB luciferase reporter, 16 h; inhibition, % at 4 µM; hit rate 0.33% among 330,000; in the data active means inhibition above about 35%
Jurkat NFkB conf: PMA/ionomycin-induced NF-kB reporter inhibitors, Jurkat retest, confirmation, T-cell NF-kB inhibitor project, cell-based, luminescence, single concentration | inhibition, % at 4 µM | hit rate 27% among 2,700 | AID 435020, 2010 | shares compounds with Jurkat NFkB inh | Jurkat NF-kB luciferase, 16 h;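 active means inhibition reaching about 45% at 4 µM in either replicate, limit read from the data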;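 further: plate controls were PMA/ionomycin stimulated DMSO wells for no effect and unstimulated DMSO wells for full effect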
* marks the source's active call; other numbers are inactive results; ? = inconclusive; . = not tested or not shown.

SMILES	HSF-1 act	GPR7 antag	T cruzi inh	HSF1 inh	Jurkat NFkB inh	697 NFkB inh	Jurkat NFkB conf
Cc1cc(N2CCOCC2)ccc1/C=C1\SC(=O)N(C(C)C)C1=O	78*	-20	19	45	-170	-101	-58
O=C(COC(=O)CCC(=O)c1cccs1)Nc1ccc(S(=O)(=O)N2CCOCC2)cc1	-10	-2	-7	11	-4	0	.
C(=N\Nc1nc(-c2ccccn2)nc2ccccc12)/c1ccccc1	160*	-18	33	111	101*	-30	15
CN(C)c1ccc(CCc2ccc(N)cc2)cc1	-18	.	41	-8	-19	22	.
COc1cccc(N2CCN(C(=O)c3ccc(Cl)c(NC4=NC5CS(=O)(=O)CC5S4)c3)CC2)c1 (stereo not given)	-5	-15	7	-1	10	-10	.
C=CCNc1ncnc2c1cnn2-c1ccc(Cl)cc1	49	10	-3	29	-157	-223	-143
CCCC(c1nnnn1Cc1ccco1)N1CCN(c2ccccc2)CC1 (stereo not given)	.	8	-7	.	1	20	.
CC(C)(C)c1ccc(/C=C/C(=O)Nc2nncs2)cc1	26	-7	-19	14	-171	-11	-113
Cn1cccc1CC(=O)NNC(=O)Nc1cccc(Cl)c1	0	-13	-9	3	-8	-2	.
CCn1c2ccccc2c2cc(Nc3cc(C)nc4ncnn34)ccc21	-31	0	11	-20	65*	-197	49*
Cc1cccc(C)c1OCCNC(=O)C(=O)NCc1ccco1	-18	13	-21	0	67*	-122	38
CC(C)CCOc1cccc(OCC(=O)Nc2ccncc2)c1	-5	21	-11	-7	57*	-11	65*
Cc1ccc(S(=O)(=O)NCc2ccncc2)c(C)c1C	3	15	-56	-7	62*	31	68*
Clc1ccc(Cn2ncc3c(NCc4ccccc4)ncnc32)cc1	7	16	-34	1	56*	-28	34
COC(=O)c1cc(OC)c(OC)cc1NC(=S)NC(=O)c1ccco1	73*	-7	-18	33	85*	-18	-2
COc1ccccc1Nc1c2c(nc3ccccc13)CCC2	-11	4	7	-7	52*	-52	25
COc1ccccc1C(=O)C1CCCN(C(=O)Nc2ccccc2F)C1 (stereo not given)	16	-12	-4	7	-26	-14	.
CCOC(=O)Cc1cc(OC)c(OC)cc1Cc1cc(OC)c(OC)cc1CC(=O)OCC	16	-3	18	-1	2	5	.
CCOC(=O)Nc1nc(-c2ccccc2)c(C(=O)c2ccc(Cl)cc2)s1	-12	8	22	-20	54*	8	55*
COc1ccccc1C(=O)Nc1nc2cc3c(cc2s1)OCCO3	1	-27	-7	-3	-160	-194	-98
COc1ccc(-c2cc(C(=O)N3CCN(c4ncccn4)CC3)c3ccccc3n2)c(OC)c1	-25	2	16	-10	-2	11	.
O=C(NC12CC3CC(CC(C3)C1)C2)c1ccc(-c2ccccc2Cl)o1	-53	-18	?	-44	-158	-217	-60
Cc1ccc(C(=O)NC2c3ccccc3-c3ccccc32)cc1	-15	-2	5	-8	60*	-24	2
COc1ccc2c(c1)N(C)/C(=C/c1cccc[n+]1C)S2	-13	1	56*	-6	61*	-26	11
CCCNC(=O)CSc1n[nH]c(=O)n1CCc1ccccc1	-8	23	-3	1	-15	-5	.
SMILES	HSF-1 act	GPR7 antag	T cruzi inh	HSF1 inh	Jurkat NFkB inh	697 NFkB inh	Jurkat NFkB conf
COCC(C)Nc1ncnc2c1cnn2-c1ccc(Cl)cc1 (stereo not given)	6	5	-7	-7	-175	-191	-100
c1ccc(OCCOCCN2CCc3ccccc3C2)cc1	.	-4	?	.	-16	-9	.
Cc1ccc(C)c(N2CCN(c3ncccc3[N+](=O)[O-])CC2)c1	-28	-27	13	-20	12	8	.
Cc1cc(NC(=O)CSc2nnc(C3CC3)n2C)no1	-6	-5	-8	-2	-4	-7	.
COc1ccc(C2=NOC(C(=O)NCc3ccc(F)cc3)C2)cc1OC (stereo not given)	0	12	-24	-7	78*	27	58*
Oc1ccc2ccccc2c1N=Nc1ccccn1	-58	-8	55*	-48	62*	-9	52*
Cc1ccc(NC(=O)N2CCCc3ccccc32)cc1	40	12	13	5	-2	10	.
Cc1[nH]n(-c2ccccc2)c(=O)c1C(c1ccc(C(=O)O)cc1)c1c(C)[nH]n(-c2ccccc2)c1=O	8	-7	0	2	4	16	.
CC(C)NCC(O)Cn1c2c(c3ccccc31)CCc1c-2cnn1-c1ccccc1 (stereo not given)	-2	14	40	3	59*	-165	-12
Cc1ccnc(NC(=S)NC(=O)c2cccs2)c1	-9	-2	7	-9	-201	-181	-83
Nc1nc(SCC(=O)NCCc2ccccc2)[nH]c(=O)c1-c1ccccc1	26	-8	-8	-6	2	10	.
CCOc1ccc(S(=O)(=O)NCCC(=O)NCc2cccnc2)cc1	-23	.	-21	1	11	-2	.
CCC(=O)O/N=C(\N)c1ccc(Oc2cc(C)c(Cl)c(C)c2)c([N+](=O)[O-])c1	-17	-7	3	-14	53*	-12	4
Cc1ccc(NC(=O)CN(C)C(=O)COc2cccc3ccc(C)nc23)cc1	.	.	.	.	-192	-5	13
CC(=O)N1CCC(=NNc2ccnc3cc(Cl)ccc23)CC1	-23	4	1	-10	3	1	.
O=C(CSCC(=O)Nc1ccccc1)N/N=C/c1c(O)ccc2ccccc12	1	20	14	-3	63*	17	37
O=C1CCCc2nc3c(cc21)C(O)Oc1c-3ccc2ccccc12 (stereo not given)	-5	-18	-23	-3	-156	-208	-66

Compound activity from PubChem.
